From PubChem BioAssay
Shown are actives, neighbours in structure and some others; about 2.3% of the full set was active somewhere.
TCR CD3 inh – human TCR-CD3 binding inhibition; TAMRA-labeled TCR probe fluorescence, biochemical; inhibition, % at 9.4 µM; 360,000 tested, 0.37% active;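 also: recombinant mutant TCR 2C K166C tagged with TAMRA read by polarization; 0% = receptor in buffer alone and 100% = receptor with positive control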
HTRA1 inh – HTRA1 (human) protease inhibition. inhibition, % at 5.96 µM. 340,000 tested, 0.5% active. recombinant HTRA1, FP-rhodamine activity-based probe, fluorescence polarization. AID 504803. Q92743; in the data active = inhibition above about 36%;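 also: 0% = enzyme with DMSO and 100% = wells lacking enzyme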
ABHD4 inh – inhibits mouse alpha/beta hydrolase domain 4; AID 720543; purified mABHD4, FP-Rh probe fluorescence polarization; Q8VD66; 370,000 tested, 0.54% active; inhibition, % at 8.92 µM;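 active = inhibition exceeding the mean over every tested compound plus 3 SD, cut at about 30% in these data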;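 also: 0% = plate median of compound wells and 100% = S159A mutant with DMSO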
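Test system: mABHD4 protein; Read-out basis: % inhibition; Incubation: 45 min + 60 min at 25 °C; Repeats: single replicate; Technique: fluorescence polarization with parallel and perpendicular emission, 525/598 nm; Compound: 8.92 µM, single dose; Benchmarks: full inhibition S159A mutant plus DMSO, zero as sample-well median.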
pPAFAH inh – inhibitors of human plasma PAF acetylhydrolase (pPAFAH) | 330,000 tested, 1.5% active | inhibition, % at 3.39 µM | AID 463082 | recombinant pPAFAH, FP-rhodamine probe fluorescence polarization | Q13093;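 active = inhibition above the mean inhibition across the screen plus 3 SD, cut at about 25% in these data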;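 also: inhibitors block binding of the rhodamine activity-based probe so polarization drops; 0% = enzyme with DMSO and 100% = wells lacking pPAFAH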
SIAE inh – inhibitors of human sialic acid acetylesterase SIAE. SIAE FP-Rh probe binding, fluorescence polarization. Q9HAT2. inhibition, % at 9.66 µM. AID 1053197. 370,000 tested, 0.69% active;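 active = inhibition above a cutoff: mean of compounds within the control limits plus 3 SD of those, cut at about 17% in these data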;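 also: 0% = plate median of compound wells and 100% = probe without SIAE protein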
Target sequence (Q9HAT2 whole entry, looked up): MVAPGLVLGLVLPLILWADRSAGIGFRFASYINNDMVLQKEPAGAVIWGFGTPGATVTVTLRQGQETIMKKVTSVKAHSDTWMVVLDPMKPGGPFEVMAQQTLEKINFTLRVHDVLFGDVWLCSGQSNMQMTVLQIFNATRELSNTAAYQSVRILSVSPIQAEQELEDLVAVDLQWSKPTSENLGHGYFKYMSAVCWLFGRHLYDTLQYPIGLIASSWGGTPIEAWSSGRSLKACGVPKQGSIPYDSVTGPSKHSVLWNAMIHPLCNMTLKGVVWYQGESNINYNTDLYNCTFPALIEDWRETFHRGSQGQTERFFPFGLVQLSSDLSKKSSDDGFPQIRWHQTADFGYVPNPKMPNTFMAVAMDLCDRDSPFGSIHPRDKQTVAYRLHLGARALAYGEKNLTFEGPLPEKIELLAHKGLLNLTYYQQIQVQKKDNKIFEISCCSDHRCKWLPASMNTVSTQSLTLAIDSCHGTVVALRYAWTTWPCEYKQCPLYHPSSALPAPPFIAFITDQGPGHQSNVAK
pPAFAH confirm – pPAFAH (human) inhibition, confirmed. inhibition, % at 3.39 µM. shares compounds with pPAFAH inh. 2,300 tested, 72% active. recombinant pPAFAH, FP-Rh probe fluorescence polarization;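 active = mean inhibition of the triplicate above the hit cutoff set for the earlier primary screen, cut at about 25% in these data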;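 also: 0% = enzyme with DMSO and 100% = wells lacking pPAFAH enzyme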
HTRA1 inh conf – HTRA1 (human) inhibition, confirmation; shares compounds with HTRA1 inh; recombinant HTRA1, FP-rhodamine activity-based probe, fluorescence polarization; inhibition, % at 5.96 µM; 1,600 tested, 66% active;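 active = mean inhibition over three repeats above a set limit taken from the earlier primary screen, cut at about 37% in these data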;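 also: 0% = HTRA1 with DMSO and 100% = wells lacking HTRA1; inhibitors block probe binding so polarization drops and inhibition rises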
BSA TAMRA ctr – interferes with TAMRA-BSA probe, flagging TCR-CD3 hits. shares compounds with TCR CD3 inh. TAMRA-labeled BSA probe fluorescence counterscreen. inhibition, % at 9.4 µM. 1,200 tested, 10% active. AID 652035; in the data active = inhibition above about 23%;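 also: 0% = buffer low control and 100% = reference high control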
TCR-CD3 conf – TCR-CD3 interaction inhibition, confirmation. shares compounds with TCR CD3 inh. TAMRA-labeled TCR probe fluorescence binding assay. inhibition, % at 9.4 µM. 1,200 tested, 48% active. AID 652036
ABHD4 confirm – confirmation of mouse ABHD4 inhibitors; purified mABHD4, FP-Rh probe fluorescence polarization; AID 720658; inhibition, % at 8.92 µM; shares compounds with ABHD4 inh; 1,800 tested, 55% active;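 active = mean inhibition across replicates above the hit cutoff set in the primary screen, cut at about 30% in these data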;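 also: 0% = wild-type ABHD4 with DMSO and 100% = catalytically dead S159A mutant with DMSO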
* hit, by the source's call. Rule as the data show it, unless noted: active = inhibition above about 19%; inactive = the rest.

What do the screens show for `O=C(CCCN1C(=O)/C(=C\c2ccco2)SC1=S)Nc1ccc(O)cc1C(=O)O`?
TCR CD3 inh: 7.5; HTRA1 inh: 5.0; ABHD4 inh: 46.2*; pPAFAH inh: 68.1*; SIAE inh: 6.1; pPAFAH confirm: 11.3; ABHD4 confirm: 6.8

How did Cc1cc(/C=C2\SC(=S)NC2=O)c(C)n1-c1ccc(O)cc1 do in these assays?
TCR CD3 inh: 3.7; HTRA1 inh: -17.5; ABHD4 inh: 35.4*; pPAFAH inh: 35.2*; SIAE inh: -9.4; pPAFAH confirm: 45.3*; ABHD4 confirm: 43.7*

Results for CCOc1ccccc1C(=O)NCC(=O)OCc1csc(CC(=O)Nc2ccc(C)cc2)n1 ?
TCR CD3 inh: 10.0; HTRA1 inh: -31.7; ABHD4 inh: 36.3*; pPAFAH inh: 36.7*; SIAE inh: -19.4; pPAFAH confirm: 18.4; ABHD4 confirm: 7.3

How did CC(=O)N1CCCN(S(=O)(=O)c2ccc3c(c2)n(C)c(=O)c(=O)n3C)CC1 do in these assays?
ABHD4 inh: 6.7; SIAE inh: 3.7

How did CN(C)c1ncc(C2=C(Cl)C(=O)C(N3CCCC3)=C(Cl)C2=O)s1 do in these assays?
TCR CD3 inh: 21.5*; HTRA1 inh: 38.5*; ABHD4 inh: 62.7*; pPAFAH inh: 49.5*; SIAE inh: 25.1*; pPAFAH confirm: 10.1; BSA TAMRA ctr: -14.9; TCR-CD3 conf: 7.0; ABHD4 confirm: 83.3*

Results for COC(=O)[C@]12C[C@H](CC(=O)NCc3cccc4ccccc34)C(=O)N(Cc3ccc(Cl)cc3Cl)C1=C[C@H](COCc1ccccc1)O[C@@H]2C ?
ABHD4 inh: -10.4; SIAE inh: -9.0

How did O=C1/C(=C\c2cccc([N+](=O)[O-])c2O)SC(=S)N1Cc1ccccc1 do in these assays?
TCR CD3 inh: 82.2*; HTRA1 inh: 9.4; ABHD4 inh: -27.4; pPAFAH inh: 34.7*; SIAE inh: -6.2; pPAFAH confirm: 77.0*; BSA TAMRA ctr: -89.0; TCR-CD3 conf: 8.8

What do the screens show for `O=C1/C(=C/C=C/c2ccco2)SC(=S)N1c1ccc(O)cc1`?
TCR CD3 inh: 10.5; HTRA1 inh: 23.1; ABHD4 inh: 37.0*; pPAFAH inh: 83.0*; SIAE inh: 8.6; pPAFAH confirm: 40.7*; ABHD4 confirm: -42.0

How did CC1=C(C(=O)N(C)C)CC(CC(=O)NC2CCCCC2)C(=O)N1Cc1ccc(F)cc1 (stereo not drawn) do in these assays?
TCR CD3 inh: 1.4; ABHD4 inh: 1.4; SIAE inh: 2.4

How did Cc1ccc(Nc2ccc(N)cc2S(=O)(=O)O)cc1 do in these assays?
TCR CD3 inh: -0.2; HTRA1 inh: 80.1*; ABHD4 inh: 65.0*; pPAFAH inh: 49.9*; SIAE inh: 14.2; pPAFAH confirm: 4.9; HTRA1 inh conf: 21.3; ABHD4 confirm: 17.6

Results for Oc1ccc(C2C[C@H]3CC[C@@H]2C3)cc1O (stereo partly drawn) ?
TCR CD3 inh: -0.7; HTRA1 inh: 50.5*; ABHD4 inh: 30.4*; pPAFAH inh: 51.8*; SIAE inh: 7.1; pPAFAH confirm: 32.1*; HTRA1 inh conf: 75.6*; ABHD4 confirm: 18.4

What do the screens show for `O=C(OCC#CCSc1nnc(-c2cccc3ccccc23)o1)c1ccc(OC(F)(F)F)cc1`?
ABHD4 inh: -1.3; SIAE inh: -0.7

How did COc1ccc(C(=O)N/N=C/c2ccc(OC)c(COc3ccccc3)c2)cc1 do in these assays?
TCR CD3 inh: 4.8; HTRA1 inh: -16.4; ABHD4 inh: -3.5; pPAFAH inh: 8.5; SIAE inh: -4.0

What do the screens show for `O=C(O)c1cc(O)c2c(c1)C(=O)c1cc(O)cc(O)c1C2=O`?
TCR CD3 inh: -3.1; HTRA1 inh: 15.3; ABHD4 inh: 60.9*; pPAFAH inh: 35.5*; SIAE inh: -10.4; pPAFAH confirm: 24.2; ABHD4 confirm: 41.7*

What do the screens show for `O=C1CCCC2=C1C(c1ccc(O)c(O)c1)Nc1ccc3ccccc3c12` (stereo not drawn)?
TCR CD3 inh: 4.5; HTRA1 inh: 63.5*; ABHD4 inh: 32.1*; pPAFAH inh: 35.7*; SIAE inh: 9.1; pPAFAH confirm: 31.2*; HTRA1 inh conf: 71.9*; ABHD4 confirm: 25.5

What do the screens show for `O=C(O)C1Nc2c(O)cccc2C2C=CCC12` (stereo not drawn)?
TCR CD3 inh: 71.9*; HTRA1 inh: 50.1*; ABHD4 inh: 43.5*; pPAFAH inh: 87.7*; SIAE inh: 63.9*; pPAFAH confirm: 42.5*; ABHD4 confirm: 47.2*

Results for O=C(N/C(=C/c1ccco1)C(=O)N1CCCCCC1)c1ccccc1 ?
TCR CD3 inh: -0.5; HTRA1 inh: 2.9; ABHD4 inh: 15.2; pPAFAH inh: 3.2; SIAE inh: 13.2

What do the screens show for `COc1ccc(NC(=S)NNc2ccc(S(=O)(=O)Nc3ccccc3C(=O)O)cc2[N+](=O)[O-])cc1`?
TCR CD3 inh: 0.8; HTRA1 inh: 73.8*; ABHD4 inh: 74.4*; pPAFAH inh: 58.0*; SIAE inh: -11.4; pPAFAH confirm: 81.9*; HTRA1 inh conf: 73.2*; ABHD4 confirm: 95.5*

Results for COc1ccc(-c2nnc(SCc3cccc(F)c3)n2-c2ccccc2)cc1 ?
ABHD4 inh: -0.2; SIAE inh: -1.5

How did CN(C)C1(CN=Cc2cc(Cl)cc([N+](=O)[O-])c2O)CCCCC1 do in these assays?
TCR CD3 inh: -7.0; HTRA1 inh: 33.9; ABHD4 inh: 36.4*; pPAFAH inh: 42.0*; SIAE inh: 7.5; pPAFAH confirm: 27.9*; ABHD4 confirm: 44.9*

What do the screens show for `COc1ccc(CNCCC2(C(C)C)CCOC(C)(C)C2)cc1` (stereo not drawn)?
TCR CD3 inh: 3.6; HTRA1 inh: -7.4; ABHD4 inh: -1.5; pPAFAH inh: 0.1; SIAE inh: -2.5
